From ChEMBL document CHEMBL1165950, “Design and synthesis of new potent anticancer pyrazoles with high FLT3 kinase inhibitory selectivity” (Bioorg Med Chem, 2010)

Tests used:
Type in all cases: functional
[1] = system: TK-10; experiment: Cytotoxicity against human TK10 cells assessed as cell growth at 0.001 uM after 48 hrs by sulforhodamine B assay; settings: TK-10, 48 h, read-out: Activity
[2] = system: U-251; experiment: Cytotoxicity against human U251 cells assessed as cell growth at 10 uM after 48 hrs by sulforhodamine B assay; settings: U-251, 48 h, read-out: Activity
[3] = system: A498; experiment: Growth inhibition of human A498 cells after 48 hrs by sulforhodamine B assay; settings: A498, 48 h
Procedure, shortened: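 NCI five-dose SRB assay in RPMI 1640 with 5% FBS and 2 mM L-glutamine. Cells were preincubated 24 h, then exposed 48 h at 37 °C to five concentrations (10-fold or half-log serial dilutions from DMSO stocks). TCA fixation, SRB staining, and absorbance at 515 nm followed. IC50 was taken where [(Ti−Tz)/(C−Tz)]×100 = 50, with Tz as time-zero cell density.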

[4] = system: NCI-H522; experiment: Cytotoxicity against human NCI-H522 cells assessed as cell growth at 1 uM after 48 hrs by sulforhodamine B assay; settings: NCI-H522, 48 h, read-out: Activity
[5] = system: A498; experiment: Cytotoxicity against human A498 cells assessed as cell growth at 100 nM after 48 hrs by sulforhodamine B assay; settings: A498, 48 h, read-out: Activity
Procedure, shortened: (§1)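 NCI-60 five-dose screen. Cells were grown in RPMI 1640 with 5% FBS and 2 mM L-glutamine, plated at 5000–40,000 cells/well and preincubated for 24 h. Time-zero plates were TCA-fixed. DMSO-solubilized drug was added at five concentrations (10-fold or ½-log serial dilutions) for 48 h at 37 °C, 5% CO2. Cells were TCA-fixed, stained with 0.4% SRB and read at 515 nm. Percent growth used time-zero, control and test absorbances.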

[6] = system: SF-268; experiment: Growth inhibition of human SF268 cells after 48 hrs by sulforhodamine B assay; settings: SF-268, 48 h; for CC50: read-out: LC50 (the source's name)
Procedure, shortened: (§2)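 NCI 60-cell screen, five-dose mode. Cells grown in RPMI 1640 with 5% FBS and 2 mM L-glutamine and plated at 5000-40,000 cells/well according to doubling time. After 24 h preincubation, a Tz plate was TCA-fixed. Five concentrations (10-fold or 1/2 log dilutions) were applied for 48 h at 37 °C. SRB staining read at 515 nm. IC50 taken from [(Ti-Tz)/(C-Tz)]×100 = 50.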

[7] = system: NCI/ADR-RES; experiment: Cytotoxicity against human NCI/ADR-RES cells assessed as cell growth at 10 uM after 48 hrs by sulforhodamine B assay; settings: read-out: Activity
[8] = system: UO-31; experiment: Cytotoxicity against human UO31 cells assessed as cell growth at 0.001 uM after 48 hrs by sulforhodamine B assay; settings: UO-31, 48 h, read-out: Activity
[9] = system: RXF 393; experiment: Cytotoxicity against human RXF393 cells assessed as cell growth at 0.01 uM after 48 hrs by sulforhodamine B assay; settings: RXF 393, 48 h, read-out: Activity
[10] = system: K562; experiment: Cytotoxicity against human K562 cells assessed as cell growth at 10 uM; settings: read-out: Activity
Procedure, shortened: (§3)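 Single-dose NCI-60 screen at 10 µM. Cells were grown in RPMI 1640 with 5% FBS and 2 mM L-glutamine, then treated for 48 h at 37 °C. Protein was measured by SRB staining with absorbance at 515 nm. Percentage growth was recorded, and inhibition percentage was calculated as 100 minus growth percentage.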

[11] = system: OVCAR-4; experiment: Cytotoxicity against human OVCAR4 cells assessed as cell growth at 10 uM; settings: read-out: Activity
Procedure, shortened: (§4)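 NCI-60 screen: cells grown in RPMI 1640 with 5% FBS and 2 mM L-glutamine, plated at 5000–40,000 cells/well according to doubling time, and preincubated 24 h at 37 °C, 5% CO2. The single 10 µM dose (DMSO stock) was added, then incubated 48 h. Cells were TCA-fixed and stained with 0.4% SRB, read at 515 nm, and growth % calculated against time-zero and control plates.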

[12] = system: Malme-3M; experiment: Cytotoxicity against human MALME-3M cells assessed as cell growth at 0.001 uM after 48 hrs by sulforhodamine B assay; settings: read-out: Activity
[13] = system: Malme-3M; experiment: Cytotoxicity against human MALME-3M cells assessed as cell growth at 10 uM after 48 hrs by sulforhodamine B assay; settings: read-out: Activity
[14] = Cytotoxicity against human Hs 578T cells assessed as cell growth at 1 uM after 48 hrs by sulforhodamine B assay; settings: read-out: Activity
[15] = system: SN12C; experiment: Cytotoxicity against human SN12C cells assessed as cell growth at 1 uM after 48 hrs by sulforhodamine B assay; settings: read-out: Activity
[16] = system: HCT-116; experiment: Growth inhibition of human HCT116 cells after 48 hrs by sulforhodamine B assay; settings: HCT-116, 48 h; for CC50: read-out: LC50 (the source's name); procedure, shortened: as §2
[17] = system: DU-145; experiment: Cytotoxicity against human DU145 cells assessed as cell growth at 0.001 uM after 48 hrs by sulforhodamine B assay; settings: DU-145, 48 h, read-out: Activity
[18] = system: MDA-MB-435; experiment: Growth inhibition of human MDA-MB-435 cells after 48 hrs by sulforhodamine B assay; settings: MDA-MB-435, 48 h; for CC50: read-out: LC50 (the source's name); procedure, shortened: as §2
[19] = system: OVCAR-4; experiment: Growth inhibition of human OVCAR4 cells after 48 hrs by sulforhodamine B assay; settings: OVCAR-4, 48 h; for CC50: read-out: LC50 (the source's name); procedure, shortened: as §2
[20] = system: 786-0; experiment: Cytotoxicity against human 786-0 cells assessed as cell growth at 10 uM; settings: read-out: Activity; procedure, shortened: as §3
[21] = system: SF-539; experiment: Cytotoxicity against human SF539 cells assessed as cell growth at 10 uM; settings: read-out: Activity; procedure, shortened: as §4
[22] = system: CCRF-CEM; experiment: Cytotoxicity against human CCRF-CEM cells assessed as cell growth at 0.001 uM after 48 hrs by sulforhodamine B assay; settings: read-out: Activity; procedure, shortened: as §1
[23] = system: SK-MEL-5; experiment: Cytotoxicity against human SK-MEL-5 cells assessed as cell growth at 0.01 uM after 48 hrs by sulforhodamine B assay; settings: SK-MEL-5, 48 h, read-out: Activity
[24] = system: NCI-H322M; experiment: Cytotoxicity against human NCI-H322M cells assessed as cell growth at 0.001 uM after 48 hrs by sulforhodamine B assay; settings: read-out: Activity
[25] = system: HL-60(TB); experiment: Cytotoxicity against human HL-60(TB) cells assessed as cell growth at 1 uM after 48 hrs by sulforhodamine B assay; settings: HL-60, 48 h, read-out: Activity
Procedure, shortened: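 NCI 60-cell panel. Cells are grown in RPMI 1640 with 5% FBS and 2 mM L-glutamine, seeded at 5000–40,000 cells/well according to doubling time, and preincubated 24 h. Time-zero plates are TCA-fixed. Compound from DMSO stock is given at five 10-fold or 1/2-log concentrations for 48 h at 37 °C, 5% CO2. Suspension cells are fixed with 80% TCA (final 16%) and SRB-stained, with absorbance at 515 nm. Percent growth is derived from Tz, control and test readings.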

[26] = system: TK-10; experiment: Cytotoxicity against human TK10 cells assessed as cell growth at 0.01 uM after 48 hrs by sulforhodamine B assay; settings: TK-10, 48 h, read-out: Activity

| Compound | growth at 0.001 µM [1] [%] | growth at 10 µM [2] [%] | GI50 [3] [µM] | LC50 [3] [µM] | TGI [3] [µM] | growth at 1 µM [4] [%] | growth at 0.1 µM [5] [%] | GI50 [6] [µM] | TGI [6] [µM] | CC50 [6] [µM] | growth at 10 µM [7] [%] | growth at 0.001 µM [8] [%] | growth at 0.01 µM [9] [%] | growth at 10 µM [10] [%] | growth at 10 µM [11] [%] | growth at 0.001 µM [12] [%] | growth at 10 µM [13] [%] | growth at 1 µM [14] [%] | growth at 1 µM [15] [%] | GI50 [16] [µM] | other results |
| --- | --- | --- | --- | --- | --- | --- | --- | --- | --- | --- | --- | --- | --- | --- | --- | --- | --- | --- | --- | --- | --- |
| COc1cc(C)cc(-c2c(-c3ccnc(-c4ccc(N(C)C)cc4)c3)cnn2CC#N)c1 | 99 | 6 | 0.132 | > 100 | > 100 | -53 | 10 | 0.302 | > 100 | > 100 | 3 | 83 | 84 | 9.74 | 26 | 97 | 13 | 18 | 18 | 0.0501 | TGI [16]: 1.03 µM; CC50 [16]: > 100 µM; growth at 0.001 µM [17]: 102%; GI50 [18]: 0.0226 µM; TGI [18]: 0.0669 µM; CC50 [18]: > 100 µM; GI50 [19]: 0.27 µM; TGI [19]: > 100 µM; CC50 [19]: > 100 µM; growth at 10 µM [20]: -1.5%; growth at 10 µM [21]: -7.06%; growth at 0.001 µM [22]: 95%; growth at 0.01 µM [23]: 19%; growth at 0.001 µM [24]: 97%; growth at 1 µM [25]: -27%; growth at 0.01 µM [26]: 75% |
| COc1cc(C)cc(-c2c(-c3ccnc(-c4ccc(C(C)=O)cc4)c3)cnn2CC#N)c1 | 103 | 13 | 2.03 | > 100 | > 100 | -14 | 65 | 3.14 | > 100 | > 100 | 11 | 88 | 101 | 30.1 | 80.2 | 105 | 43 | -23 | 28 | 1.7 | TGI [16]: 5.4 µM; CC50 [16]: > 100 µM; growth at 0.001 µM [17]: 109%; GI50 [18]: 1.93 µM; TGI [18]: > 100 µM; CC50 [18]: > 100 µM; GI50 [19]: 5.13 µM; TGI [19]: > 100 µM; CC50 [19]: > 100 µM; growth at 10 µM [20]: 67.2%; growth at 10 µM [21]: 59.9%; growth at 0.001 µM [22]: 96%; growth at 0.01 µM [23]: 94%; growth at 0.001 µM [24]: 102%; growth at 1 µM [25]: 20%; growth at 0.01 µM [26]: 100% |
| Cc1cc(O)cc(-c2nn(CC#N)cc2-c2ccnc(-c3ccc(N(C)C)cc3)c2)c1 | 105 | -66 | 3.03 | > 100 | 13.4 | -13 | 92 | 3.55 | 16.9 | 77.9 | -4 | 89 | 104 | 19.5 | 29.9 | 91 | -19 | -15 | 26 | 2.71 | TGI [16]: 10.4 µM; CC50 [16]: 41.9 µM; growth at 0.001 µM [17]: 103%; GI50 [18]: 1.01 µM; TGI [18]: 3.21 µM; CC50 [18]: > 100 µM; GI50 [19]: 4.85 µM; TGI [19]: > 100 µM; CC50 [19]: > 100 µM; growth at 10 µM [20]: 26.2%; growth at 10 µM [21]: 21.7%; growth at 0.001 µM [22]: 97%; growth at 0.01 µM [23]: 90%; growth at 0.001 µM [24]: 94%; growth at 1 µM [25]: 2%; growth at 0.01 µM [26]: 107% |
